Measured values: ChEMBL document CHEMBL3259620, “Structure-activity relationships and molecular modelling of new 5-arylidene-4-thiazolidinone derivatives as aldose reductase inhibitors and potential anti-inflammatory agents” (Eur J Med Chem, 2014)
Blank lines part the entries; values can stand above or below the compound they belong to. Active and inactive are the calls of the source. The calls are words filed in the database; no cut-off is given here.

How the values were obtained:
[1] = target: Aldo-keto reductase family 1 member B1 (Bos taurus, UniProt P16116); test: Inhibition of bovine aldose reductase assessed as oxidation of NADPH
Procedure, shortened: (§1)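 AR purified from bovine lens (specific activity 1.2 U/mg), 5 mU per assay. Mixture of 0.25 M sodium phosphate pH 6.8, 4.67 mM D,L-glyceraldehyde, 0.11 mM NADPH, 0.38 M ammonium sulphate, 0.5 mM EDTA, 1% DMSO final. NADPH oxidation followed as absorbance decrease at 340 nm, 37 °C. IC50 by nonlinear fit to one-site competition log dose–inhibition curve.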

[2] = target: T1, Nuclear factor NF-kappa-B complex (Homo sapiens) (UniProt Q00653+P19838+Q04206); test: Inhibition of IFN-gamma/histamine-induced NF-kappaB activation in human NCTC-2544 cells assessed as inhibition of nuclear translocation at 10 to 20 uM after 48 hrs by Western blot analysis; format: cell-based
Procedure, shortened: (§2)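 NCTC 2544 keratinocytes kept at 37 °C in 95% air/5% CO2, medium with 10% foetal calf serum plus penicillin/streptomycin, plated 1.5 × 10⁶ per dish 24 h beforehand. Stimulated with 200 U/ml IFN-γ and 10^-4 M histamine while exposed to compound; after 48 h, lysates (50 µg protein) run in Western blots against NF-κB p50 (nuclear activated form) or iNOS, signal normalized to α-tubulin. Each experiment at least three times in triplicate, mean ± SEM.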

[3] = target: T1, Nuclear factor NF-kappa-B complex (Homo sapiens); test: Inhibition of IFN-gamma/histamine-induced NF-kappaB activation in human NCTC-2544 cells assessed as inhibition of nuclear translocation at 10 uM after 48 hrs by Western blot analysis relative to sorbinil; format: cell-based; procedure, shortened: as §2
NCTC-2544 [4] = test: Antiinflammatory activity in human NCTC-2544 cells assessed as reduction of IFN-gamma/histamine-induced-induced iNOS expression at 10 to 20 uM after 48 hrs by Western blot analysis; format: functional, cell-based; procedure, shortened: as §2
NCTC-2544 [5] = test: Antiinflammatory activity in human NCTC-2544 cells assessed as reduction of IFN-gamma/histamine-induced-induced iNOS expression at 20 uM after 48 hrs by Western blot analysis relative to control level; format: functional, cell-based; procedure, shortened: as §2
[6] = target: Aldo-keto reductase family 1 member B1 (Bos taurus) (UniProt P16116); test: Inhibition of bovine aldose reductase assessed as oxidation of NADPH at 50 uM; procedure, shortened: as §1

T1 sequence (P19838 whole entry, looked up): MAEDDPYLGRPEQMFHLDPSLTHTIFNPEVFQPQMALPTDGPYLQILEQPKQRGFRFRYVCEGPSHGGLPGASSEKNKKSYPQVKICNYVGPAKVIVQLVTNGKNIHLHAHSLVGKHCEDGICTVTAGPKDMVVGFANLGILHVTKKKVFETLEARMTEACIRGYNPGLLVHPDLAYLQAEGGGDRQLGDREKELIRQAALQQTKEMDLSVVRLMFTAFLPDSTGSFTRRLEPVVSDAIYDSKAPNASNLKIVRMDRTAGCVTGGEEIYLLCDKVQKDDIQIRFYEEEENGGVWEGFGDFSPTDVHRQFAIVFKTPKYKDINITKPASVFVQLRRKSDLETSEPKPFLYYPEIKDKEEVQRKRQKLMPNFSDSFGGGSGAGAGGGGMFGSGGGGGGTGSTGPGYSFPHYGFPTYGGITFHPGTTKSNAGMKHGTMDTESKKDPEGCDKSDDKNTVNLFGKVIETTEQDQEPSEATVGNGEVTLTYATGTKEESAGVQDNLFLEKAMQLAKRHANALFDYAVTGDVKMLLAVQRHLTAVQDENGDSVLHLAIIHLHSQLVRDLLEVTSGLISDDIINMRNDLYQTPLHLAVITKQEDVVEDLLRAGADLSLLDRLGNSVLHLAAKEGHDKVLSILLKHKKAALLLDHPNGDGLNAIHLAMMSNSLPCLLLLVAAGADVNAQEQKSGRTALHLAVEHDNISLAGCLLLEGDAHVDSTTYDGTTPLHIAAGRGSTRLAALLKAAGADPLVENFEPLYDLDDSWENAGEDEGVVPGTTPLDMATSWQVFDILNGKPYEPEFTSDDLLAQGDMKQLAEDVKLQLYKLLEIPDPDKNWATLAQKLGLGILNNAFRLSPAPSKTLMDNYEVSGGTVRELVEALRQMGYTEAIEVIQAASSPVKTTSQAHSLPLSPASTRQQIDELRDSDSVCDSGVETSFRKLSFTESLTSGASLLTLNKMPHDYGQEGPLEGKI
T1 sequence (Q00653 whole entry, looked up): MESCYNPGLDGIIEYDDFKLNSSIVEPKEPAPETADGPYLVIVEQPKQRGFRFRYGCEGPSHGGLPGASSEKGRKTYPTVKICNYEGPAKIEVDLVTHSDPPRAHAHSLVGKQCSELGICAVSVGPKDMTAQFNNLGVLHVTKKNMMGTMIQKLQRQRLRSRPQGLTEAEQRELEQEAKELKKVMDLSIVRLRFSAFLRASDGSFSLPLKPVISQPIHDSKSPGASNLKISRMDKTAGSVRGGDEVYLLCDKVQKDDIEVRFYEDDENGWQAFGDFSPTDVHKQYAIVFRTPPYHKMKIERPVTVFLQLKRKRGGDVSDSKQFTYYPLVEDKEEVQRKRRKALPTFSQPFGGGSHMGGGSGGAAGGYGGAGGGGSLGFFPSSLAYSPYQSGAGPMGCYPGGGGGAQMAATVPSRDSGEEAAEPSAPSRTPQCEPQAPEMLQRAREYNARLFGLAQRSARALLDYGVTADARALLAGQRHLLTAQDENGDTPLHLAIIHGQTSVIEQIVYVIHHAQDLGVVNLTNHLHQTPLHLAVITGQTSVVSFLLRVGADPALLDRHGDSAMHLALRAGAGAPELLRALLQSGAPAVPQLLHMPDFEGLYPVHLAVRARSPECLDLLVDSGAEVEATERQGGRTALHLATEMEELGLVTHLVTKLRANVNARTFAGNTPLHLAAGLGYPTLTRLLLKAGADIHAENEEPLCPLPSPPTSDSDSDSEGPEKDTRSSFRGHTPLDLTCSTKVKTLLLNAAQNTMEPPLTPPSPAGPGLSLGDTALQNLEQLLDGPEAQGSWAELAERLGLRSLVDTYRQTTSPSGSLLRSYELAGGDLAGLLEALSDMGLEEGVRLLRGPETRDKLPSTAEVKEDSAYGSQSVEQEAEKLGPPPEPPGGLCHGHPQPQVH
T1 sequence (Q04206 whole entry, looked up): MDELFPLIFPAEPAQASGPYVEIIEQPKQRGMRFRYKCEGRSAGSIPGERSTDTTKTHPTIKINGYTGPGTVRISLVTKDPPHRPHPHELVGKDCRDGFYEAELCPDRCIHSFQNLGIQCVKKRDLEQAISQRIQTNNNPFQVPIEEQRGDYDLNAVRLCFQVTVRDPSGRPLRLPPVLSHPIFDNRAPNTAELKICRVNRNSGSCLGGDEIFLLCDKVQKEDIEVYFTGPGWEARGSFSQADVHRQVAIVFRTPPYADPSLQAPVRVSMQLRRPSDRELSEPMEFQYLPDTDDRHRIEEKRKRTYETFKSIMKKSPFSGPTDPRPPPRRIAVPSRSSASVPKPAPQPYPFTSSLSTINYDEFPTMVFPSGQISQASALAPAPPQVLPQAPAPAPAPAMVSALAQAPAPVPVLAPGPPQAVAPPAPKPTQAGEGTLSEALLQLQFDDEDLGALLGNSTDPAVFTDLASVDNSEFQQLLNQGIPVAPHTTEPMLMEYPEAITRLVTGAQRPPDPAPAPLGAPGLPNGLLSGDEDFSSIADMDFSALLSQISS

IC50 [1]: 130 nM | NF-kappaB nuclear translocation inhibition (active/not active) [2]: Active | inhibition [3]: Active
Structure (SMILES): COc1ccc(/C=C2\SC(=S)N(CC(=O)O)C2=O)cc1OCC(N)=O
inhibition (NCTC-2544 [4]): Active | inhibition (NCTC-2544 [5]): Active

IC50 [1]: 560 nM
Structure (SMILES): NC(=O)COc1ccc(/C=C2\SC(=O)N(CC(=O)O)C2=O)cc1

inhibition [6]: 40%
Structure (SMILES): NC(=O)COc1ccc(/C=C2\SC(=O)NC2=O)cc1

IC50 [1]: 33900 nM
Structure (SMILES): COc1cc(/C=C2\SC(=O)NC2=O)ccc1OCC(N)=O

IC50 [1]: 1010 nM
Structure (SMILES): NC(=O)COc1cccc(/C=C2\SC(=O)N(CC(=O)O)C2=O)c1

The remaining lines, values behind:

Structure (SMILES): NC(=O)COc1cccc(/C=C2\SC(=O)NC2=O)c1
IC50 [1]: 21500 nM

Structure (SMILES): NC(=O)COc1cccc(/C=C2\SC(=S)N(CC(=O)O)C2=O)c1
IC50 [1]: 130 nM | NF-kappaB nuclear translocation inhibition (active/not active) [2]: Active | inhibition [3]: Active | inhibition (NCTC-2544 [4]): inactive

Structure (SMILES): COc1ccc(/C=C2\SC(=S)NC2=O)cc1OCC(N)=O
IC50 [1]: 9200 nM | NF-kappaB nuclear translocation inhibition (active/not active) [2]: inactive | inhibition (NCTC-2544 [4]): Active | inhibition (NCTC-2544 [5]): Active

Structure (SMILES): NC(=O)COc1cccc(/C=C2\SC(=S)NC2=O)c1
IC50 [1]: 8650 nM | NF-kappaB nuclear translocation inhibition (active/not active) [2]: inactive | inhibition (NCTC-2544 [4]): Active | inhibition (NCTC-2544 [5]): Active

Structure (SMILES): COc1ccc(/C=C2\SC(=O)N(CC(=O)O)C2=O)cc1OCC(N)=O
IC50 [1]: 520 nM

Structure (SMILES): NC(=O)COc1ccc(/C=C2\SC(=S)N(CC(=O)O)C2=O)cc1
IC50 [1]: 130 nM

Structure (SMILES): COc1cc(/C=C2\SC(=O)N(CC(=O)O)C2=O)ccc1OCC(N)=O
IC50 [1]: 500 nM

Structure (SMILES): COc1cc(/C=C2\SC(=S)N(CC(=O)O)C2=O)ccc1OCC(N)=O
IC50 [1]: 110 nM | NF-kappaB nuclear translocation inhibition (active/not active) [2]: Active | inhibition [3]: Active | inhibition (NCTC-2544 [4]): Active

Structure (SMILES): COc1cc(/C=C2\SC(=S)NC2=O)ccc1OCC(N)=O
IC50 [1]: 11600 nM

Structure (SMILES): O=C1NC(=O)[C@@]2(CCOc3ccc(F)cc32)N1
inhibition [3]: Active

Structure (SMILES): COc1ccc(/C=C2\SC(=O)NC2=O)cc1OCC(N)=O
IC50 [1]: 22600 nM

Structure (SMILES): NC(=O)COc1ccc(/C=C2\SC(=S)NC2=O)cc1
inhibition [6]: 34%
